Published values pooled from the literature.
Each line is one published result; the experiments were not run side by side.
Target: Ephrin type-B receptor 2 (EPHB2, Homo sapiens, UniProt P29323)
Residues used in one study (P29323 19-1055): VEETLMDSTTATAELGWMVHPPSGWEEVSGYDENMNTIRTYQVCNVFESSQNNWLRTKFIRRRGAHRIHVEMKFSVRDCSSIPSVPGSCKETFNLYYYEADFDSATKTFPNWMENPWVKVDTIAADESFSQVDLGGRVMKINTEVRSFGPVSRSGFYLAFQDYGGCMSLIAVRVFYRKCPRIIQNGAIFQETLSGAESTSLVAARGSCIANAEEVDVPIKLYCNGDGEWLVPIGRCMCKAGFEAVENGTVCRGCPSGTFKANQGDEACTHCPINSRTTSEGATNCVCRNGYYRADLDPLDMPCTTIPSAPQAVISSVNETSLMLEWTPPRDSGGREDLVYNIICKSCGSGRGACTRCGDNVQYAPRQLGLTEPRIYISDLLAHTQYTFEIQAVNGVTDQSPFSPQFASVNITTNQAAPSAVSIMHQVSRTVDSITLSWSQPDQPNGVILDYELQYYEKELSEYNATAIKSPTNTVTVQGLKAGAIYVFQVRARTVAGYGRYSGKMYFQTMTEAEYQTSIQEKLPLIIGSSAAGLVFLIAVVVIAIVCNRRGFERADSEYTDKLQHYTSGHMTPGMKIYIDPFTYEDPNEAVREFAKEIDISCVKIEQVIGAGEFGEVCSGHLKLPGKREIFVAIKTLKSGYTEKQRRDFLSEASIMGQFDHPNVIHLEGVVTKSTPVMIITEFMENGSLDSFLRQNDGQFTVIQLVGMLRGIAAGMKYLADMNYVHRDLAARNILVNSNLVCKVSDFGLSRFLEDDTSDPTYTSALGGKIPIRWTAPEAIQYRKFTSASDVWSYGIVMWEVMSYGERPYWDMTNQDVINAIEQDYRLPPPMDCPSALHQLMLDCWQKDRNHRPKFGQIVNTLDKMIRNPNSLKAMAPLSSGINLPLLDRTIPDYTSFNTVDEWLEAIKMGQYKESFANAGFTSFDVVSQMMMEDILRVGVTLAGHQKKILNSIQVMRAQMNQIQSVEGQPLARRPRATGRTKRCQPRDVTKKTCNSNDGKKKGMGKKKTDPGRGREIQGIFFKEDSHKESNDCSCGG

SMILES	test	conditions	remaining binding [%]
Cc1nc(Cc2cccc(C(F)(F)F)c2)sc1-c1ccc(C(N)=O)nc1	cell-free assay, competition with immobilised ligand	1 µM	86
c1cncc(-c2cccc(Nc3nccc(NC4CCCCC4)n3)c2)c1	binding, competition with immobilised ligand	10 µM	90
Cc1cnc(Nc2ccc(C(=O)N3CCC(N4CCCC4)CC3)cc2)nc1-c1cc2ccccc2s1	binding, competition with immobilised ligand	1 µM	65
Cc1nccc(COC(=O)N2C[C@@H]3[C@@H](CNC(=O)c4ccc5[nH]nnc5c4)[C@@H]3C2)n1	cell-free assay, competition with immobilised ligand	1 µM	100
FC(F)(F)Oc1cccc(-c2cnc3ccc(-c4ccncc4)nn23)c1	cell-free assay, competition with immobilised ligand	5 µM	96
O=C(Nc1c[nH]nc1C(=O)NC1CCNCC1)c1cc(F)cc(F)c1	binding, competition with immobilised ligand	1 µM	100
CS(=O)(=O)NCC[C@H](NC(=O)c1cncc2c1cnn2-c1ccc(F)cc1)c1ccnc(S(C)(=O)=O)c1	cell-free assay, competition with immobilised ligand	1 µM	92
C[C@@H]1CCN(c2nccc(-c3cnn4ncccc34)n2)C1	binding	1 µM	100
CNC(=O)[C@@H]1CC[C@@H](n2c(-c3ccc4cnccc4c3)nc3ccc(C(=O)NCc4cccc(C(N)=O)c4)cc32)C1	binding, competition with immobilised ligand	1 µM	96
c1cnn2ncc(-c3ccnc(N4CCC45COC5)n3)c2c1	binding	1 µM	100
CO[C@H]1CC[C@H](CNc2ccc(S(=O)(=O)NC(=O)c3ccc(N4CCN(CC5=C(c6ccc(Cl)cc6)CC(C)(C)CC5)CC4)cc3Oc3cnc4[nH]ccc4c3)cc2[N+](=O)[O-])CC1	cell-free assay, competition with immobilised ligand	1 µM	75
COc1ccnn2ncc(-c3ccnc(N(C)C)n3)c12	binding	1 µM	100
CCN1CCN(Cc2ccc(C(=O)Nc3ccc(C)c(Oc4ccc5c(c4)CC(=O)N5)c3)cc2C(F)(F)F)CC1	binding, competition with immobilised ligand	1 µM	100
CN(C)c1nccc(-c2cnc3ncccn23)n1	binding	1 µM	92
O=C(NCCCN1CCOCC1)c1ccc(Nc2nccc(-c3cc4ccccc4s3)n2)cc1	binding, competition with immobilised ligand	1 µM	98
N[C@@H]1CCN(c2nccc(-c3cnn4ncccc34)n2)C1	binding	1 µM	100
COCCOc1nc(-c2ccc(Cl)nc2)nc2c1CN(C(=O)c1ncn3ccccc13)CC2	cell-free assay, competition with immobilised ligand	0.1 µM	79
COc1cnc(Nc2cccc(S(N)(=O)=O)c2)nc1N1CCN(c2ccccc2)CC1	binding, competition with immobilised ligand	1 µM	100
